Assay results: ChEMBL document CHEMBL5321286, “Antiviral Evaluation of Dispirotripiperazines against Hepatitis B Virus” (J Med Chem, 2023)
pEC50: −log10 of the molar value. The source made the active and inactive calls. The calls are words filed in the database; no cut-off is given here.

Assays:
[1] = Cytotoxicity against human HepDES19 cells assessed as reduction in cell viability incubated for 72 hrs by MTS assay; assay type: toxicity, cell-based; settings: for CC50 at 72 h: HepDES19 cells
How it was run: (§1)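 HepDES19 (HepG2-derived, tetracycline-repressible HBV cassette) cells were induced to replicate HBV by tetracycline withdrawal and exposed to compound for 3 days. Replication was read by strand-preferential qPCR; cytotoxicity by MTS assay.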

[2] = Selectivity index, ratio of CC50 for cytotoxicity against human HepDES19 cells to EC50 for antiviral activity against Hepatitis B virus infected in human HepDES19 cells; assay type: toxicity, cell-based; settings: for selectivity ratio: HepDES19 cells, read-out: Ratio CC50/EC50; how it was run: as §1
Hepatitis B virus [3] = assay: Antiviral activity against Hepatitis B virus infected in human HepDES19 cells assessed as reduction in viral DNA replication measured after 3 days by q-PCR assay; assay type: functional, organism-based
How it was run: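 HepDES19, a HepG2 derivative with a tetracycline-repressible HBV cassette, was induced to replicate HBV by tetracycline withdrawal. Cells were exposed to compound for 3 days. Replication was measured by strand-preferential qPCR.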

[4] = Selectivity index, ratio of CC50 for cytotoxicity against human HepG2 2.2.15 cells to EC50 for antiviral activity against Hepatitis B virus ayw1 infected in human HepG2 2.2.15 cells; assay type: toxicity, cell-based; settings: read-out: Ratio CC50/EC50
How it was run: (§2)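 HepG2 2.2.15 cells seeded at 1.5 × 10^4 cells/well in DMEM with 2% FBS, 380 μg/mL G418 and glutamine, using interior wells only. After 16-24 h, the medium was replaced with serial compound dilutions in triplicate, refreshed at day 3. At day 6, pronase-treated supernatant HBV DNA was measured by TaqMan qPCR against a standard curve (EC50/EC90). MTS viability on the same plate gave CC50; SI = CC50/EC.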

Hepatitis B virus [5] = assay: Antiviral activity against Hepatitis B virus ayw1 infected in human HepG2 2.2.15 cells assessed as reduction in viral DNA replication preincubated for 3 days followed by media replacement and measured after 6 days by q-PCR assay; assay type: functional, organism-based; settings: ayw1, HepG2 2.2.15
How it was run: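 HepG2 2.2.15 cells at 1.5 × 10^4 cells/well in DMEM with 2% FBS and 380 μg/mL G418, treated after 16-24 h at several concentrations in triplicate. Compound medium renewed on day 3. Supernatant taken on day 6, pronase-treated, and extracellular HBV DNA measured by TaqMan qPCR against a purified HBV DNA standard curve. EC50 and EC90 taken from the DNA reduction. Lamivudine served as positive control and medium alone as virus control.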

[6] = Selectivity index, ratio of CC50 for cytotoxicity against human HepG2 2.2.15 cells to EC90 for antiviral activity against Hepatitis B virus ayw1 infected in human HepG2 2.2.15 cells; assay type: toxicity, cell-based; how it was run: as §2
[7] = Cytotoxicity against human HepG2 2.2.15 cells assessed as reduction in cell viability by MTS assay; assay type: toxicity, cell-based; how it was run: as §2
Hepatitis B virus [8] = assay: Antiviral activity against Hepatitis B virus ayw1 infected in human HepG2 2.2.15 cells assessed as reduction in viral DNA replication preincubated for 3 days followed by media replacement and measured 6 days after first dose by q-PCR assay; settings: ayw1, HepG2 2.2.15, 144 h
Hepatitis B virus [9] = assay: Antiviral activity against Hepatitis B virus infected in human HepDES19 cells assessed as reduction in capsid accumulation by measuring intracellular HBV nucleocapsid level after 5 days by agarose gel electrophoresis-based assay; assay type: functional, organism-based; settings: time 5.0 day
How it was run: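 HepDES19 cells replicating HBV were treated for 5 days. They were lysed in 10mM Tris pH 7.4, 1% Tween 20 and 150mM NaCl with protease inhibitors. Lysates were digested with micrococcal nuclease plus 10mM CaCl2 (final), normalised for protein by Bradford, and run on native agarose gels. Gels were capillary-blotted to nitrocellulose and probed with anti-HBcAg and an AP-conjugated secondary with BCIP/NBT. Bands were quantified by densitometry.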

[10] = Hepatitis B virus, HepDES19, 72 h

| SMILES | CC50 at 72 h [1] | selectivity ratio [2] | pEC50 (Hepatitis B virus [3]; [10]) | selectivity ratio [4] | pEC50 (Hepatitis B virus [5]) | selectivity ratio [6] | CC50 [7] | EC90 (Hepatitis B virus [8]) | Activity (Hepatitis B virus [9]) | Ratio CC50/EC50 [2] | pEC50 (Hepatitis B virus [3]; hepdes19) | CC50 ([1]; hepdes19, 72 h, 72 h) |
| --- | --- | --- | --- | --- | --- | --- | --- | --- | --- | --- | --- | --- |
| O=Cc1c(N2CCC[N+]3(CC2)CC[N+]2(CCCNCC2)CC3)ncnc1N1CCC[N+]2(CC1)CC[N+]1(CCCNCC1)CC2 (configuration not stated) | 100 µM | < 1 | < 4.00 |  |  |  |  |  |  |  |  |  |
| Cc1nc(N2CC[N+]3(CC2)CC[N+]2(CCNCC2)CC3)c(N)c(N2CC[N+]3(CC2)CC[N+]2(CCNCC2)CC3)n1 | 100 µM | 143 | 6.15 | > 54 | 5.73 | > 6 | > 100 µM | 15.7 µM |  |  |  |  |
| O=[N+]([O-])c1c(N2CCC[N+]3(CC2)CC[N+]2(CCCNCC2)CC3)ncnc1N1CCC[N+]2(CC1)CC[N+]1(CCCNCC1)CC2 (configuration not stated) | 100 µM | 11 | 5.05 |  |  |  |  |  |  |  |  |  |
| O=Cc1c(N2CC[N+]3(CCC[N+]4(CCNCC4)CC3)CC2)ncnc1N1CC[N+]2(CCC[N+]3(CCNCC3)CC2)CC1 | 100 µM | < 1 | < 4.00 |  |  |  |  |  |  |  |  |  |
| Cc1nc(N2CC[N+]3(CCC[N+]4(CCNCC4)CC3)CC2)c([N+](=O)[O-])c(N2CC[N+]3(CCC[N+]4(CCNCC4)CC3)CC2)n1 | 100 µM | 15 | 5.19 | > 15 | 5.19 | > 2 | > 100 µM | 58.1 µM | Active |  |  |  |
| Clc1nc(N2CCC[N+]3(CC2)CC[N+]2(CCCNCC2)CC3)nc(N2CCC[N+]3(CC2)CC[N+]2(CCCNCC2)CC3)n1 (configuration not stated) |  |  |  |  |  |  |  |  | Active |  |  |  |
| O=Cc1c(N2CCC[N+]3(CC2)CC[N+]2(CCCNCC2)CC3)nc(-c2ccccc2)nc1N1CCC[N+]2(CC1)CC[N+]1(CCCNCC1)CC2 (configuration not stated) | 92 µM | 8.4 | 4.96 |  |  |  |  |  |  |  |  |  |
| Clc1nc(N2CCC[N+]3(CC2)CC[N+]2(CCCNCC2)CC3)nc(N2CCC[N+]3(CC2)CC[N+]2(CCCNCC2)CC3)n1.[Br-].[Br-].[Br-].[Br-] (configuration not stated) | 99 µM |  |  |  |  |  |  |  |  | 13 | 5.12 |  |
| O=[N+]([O-])c1c(N2CC[N+]3(CCC[N+]4(CCNCC4)CC3)CC2)ncnc1N1CC[N+]2(CCC[N+]3(CCNCC3)CC2)CC1 | 100 µM | 11 | 5.05 |  |  |  |  |  |  |  |  |  |
| O=Cc1c(N2CC[N+]3(CCC[N+]4(CCNCC4)CC3)CC2)nc(-c2ccccc2)nc1N1CC[N+]2(CCC[N+]3(CCNCC3)CC2)CC1 | 88 µM | 1.8 | 4.32 |  |  |  |  |  |  |  |  |  |
| Nc1c(N2CCC[N+]3(CC2)CC[N+]2(CCCNCC2)CC3)ncnc1N1CCC[N+]2(CC1)CC[N+]1(CCCNCC1)CC2 (configuration not stated) | 100 µM | 2.5 | 4.40 |  |  |  |  |  |  |  |  |  |
| Cl.Cl.Clc1nc(N2CCC[N+]3(CC2)CC[N+]2(CCCNCC2)CC3)nc(N2CCC[N+]3(CC2)CC[N+]2(CCCNCC2)CC3)n1.[Br-].[Br-].[Br-].[Br-] (configuration not stated) |  |  |  |  |  |  |  |  |  | 0.67 | < 4.00 | 67 µM |
| O=Cc1c(N2CC[N+]3(CC2)CC[N+]2(CCNCC2)CC3)nc(-c2ccccc2)nc1N1CC[N+]2(CC1)CC[N+]1(CCNCC1)CC2 | 86 µM | 41 | 5.68 | > 47 | 5.67 | > 4 | > 100 µM | 26.5 µM |  |  |  |  |
| Nc1ccn([C@@H]2CS[C@H](CO)O2)c(=O)n1 [LAMIVUDINE] |  |  |  | > 113 | 7.74 | > 4 | > 2 µM | 0.541 µM |  |  |  |  |
| Nc1c(N2CC[N+]3(CCC[N+]4(CCNCC4)CC3)CC2)ncnc1N1CC[N+]2(CCC[N+]3(CCNCC3)CC2)CC1 | 100 µM | 4.5 | 4.66 | > 5 | 4.66 | > 1 | > 100 µM | 78.1 µM |  |  |  |  |
| O=Cc1c(O)nc(N2CC[N+]3(CCC[N+]4(CCNCC4)CC3)CC2)nc1N1CC[N+]2(CCC[N+]3(CCNCC3)CC2)CC1 | 100 µM | 100 | 6.00 |  |  |  |  |  |  |  |  |  |
| Cc1nc(N2CCC[N+]3(CC2)CC[N+]2(CCCNCC2)CC3)c([N+](=O)[O-])c(N2CCC[N+]3(CC2)CC[N+]2(CCCNCC2)CC3)n1 (configuration not stated) | 100 µM | 19 | 5.28 |  |  |  |  |  |  |  |  |  |
